Hits are enriched below; roughly 0.79% of the tested compounds scored in any of these assays.
PKA-R1A activ – PKA-R1A complex activation; P00514+P68181; PKA-R1A dissociation, Cy5-IP20 fluorescence polarization; scaled: DMSO 0%, 113 µM cGMP 100%; activation, % at 11.4 µM; hit rate 0.083% among 340,000;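 active means percent activation above the mean of all tested compounds plus 3 SD, cut at about 19% in these data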;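 further: higher means more PKAc released from R1A so a rise in polarization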
Rin1-Abl PPI inh – human Rin1-Abl interaction inhibition | P00519+Q13671 | TR-FRET Rin1/Abl binding, biochemical | inhibition, % at 7.35 µM | hit rate 0.4% among 360,000 | AID 588664; in the data active means inhibition above about 5%, passing the limit was not always enough
PKA-R2B activ – PKA-R2B complex activation. PKA-R2B holoenzyme dissociation, Cy5-IP20 fluorescence polarization; R2B truncated from residue 108, S112A mutant; 0% DMSO only, 100% 113 µM cGMP. AID 504700. hit rate 0.079% among 340,000. activation, % at 11.4 µM. P22694+P31323;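 active means activation above a cutoff set at the mean over all compounds plus 3 SD, cut at about 18% in these data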;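 further: higher means more holoenzyme dissociation and a rise in polarization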
Target sequence (P31323 whole entry, looked up, other chains not shown, the tested form may be a part): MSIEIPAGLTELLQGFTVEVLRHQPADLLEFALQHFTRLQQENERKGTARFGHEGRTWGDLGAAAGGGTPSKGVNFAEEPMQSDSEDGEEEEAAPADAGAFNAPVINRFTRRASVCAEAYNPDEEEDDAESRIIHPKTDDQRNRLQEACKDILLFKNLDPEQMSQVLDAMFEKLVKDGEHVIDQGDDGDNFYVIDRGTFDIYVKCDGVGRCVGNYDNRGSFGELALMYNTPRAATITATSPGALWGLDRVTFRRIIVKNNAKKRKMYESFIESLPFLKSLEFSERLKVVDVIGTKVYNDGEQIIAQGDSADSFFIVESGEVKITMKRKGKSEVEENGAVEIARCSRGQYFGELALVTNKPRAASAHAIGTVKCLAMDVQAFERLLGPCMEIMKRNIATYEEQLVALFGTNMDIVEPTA
UCH37 DUB inh – blocks the human deubiquitinase UCH37; inhibition, % (concentration not given with the values); AID 588478; purified proteasome/UCH37, Ub-AMC cleavage fluorescence; hit rate 0.33% among 330,000;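 active means mean inhibition over replicate wells above about 20%, limit read from the data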;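 further: 0% = compound-free wells with enzyme and 100% = wells lacking proteasome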
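Material: Human UCH37 enzyme supplied as purified proteasome complex | Schedule: 30 min compound-proteasome preincubation then 25 min substrate reaction, room temperature | Detection: AMC fluorescence from Ub-AMC cleavage, excitation 355 nm, emission 460 nm | Benchmarks: Wells without proteasome as full block, compound-free enzyme plus substrate as uninhibited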
An asterisk follows results filed as active; nt = no result given; ! = not active in a repeat.

SMILES	PKA-R1A activ	Rin1-Abl PPI inh	PKA-R2B activ	UCH37 DUB inh
Cc1ccc[n+](/C(=C\C(=C=[N-])C#N)C(=O)c2ccc(Cl)cc2)c1	1.1	1.9	11.4	21.5*
CCn1ccc(C(=O)N2CCOCC2)n1	-11.3	1.7	3.1	-1.2
COc1ccc(C=C2CCC3C(=O)CCCC3(C)C2=O)cc1 (stereo not given)	5.6	-4.3	7.5	nt
CCCC(C(=O)O)N1C(=O)/C(=C/c2cccn2C)SC1=S (stereo not given)	4.6	-0.2	-9.3	22.5*
Cc1nnc(SCc2cc(=O)[nH]c(N3CCN(C)CC3)n2)s1	2.2	2.1	0.0	0.0
CC1=NN(C(=O)CSCc2ccccc2)C(O)(c2ccc(F)cc2)C1 (stereo not given)	-9.8	1.2	0.9	21.8*
Cc1ccc(C(CSc2nccn2-c2ncc(C(F)(F)F)cc2Cl)=NO)cc1	nt	nt	nt	0.5
O=C(CCc1ccc(S(=O)(=O)NC2CCCCC2)cc1)N(Cc1ccccc1)Cc1ccccc1	-3.0	-0.1	-3.8	32.6*
Cc1nc2ccccc2n1C1CC(=O)N(N(C)C)C1=O (stereo not given)	-9.1	3.1	0.7	2.4
O=C(O)CSc1cccc[n+]1[O-]	-2.5	-1.7	-1.8	0.6
CSc1ccc(CN2CCC(CO)(CCOc3ccccc3)CC2)cc1	-8.7	0.4	-7.7	4.3
O=[N+]([O-])c1cc(C=Nn2cnnc2)ccc1N1CCCC1	nt	nt	nt	21.4*
Cc1[nH][nH]c(=O)c1C(c1ccc(-c2ccccc2C(=O)O)o1)c1c(C)[nH][nH]c1=O	-4.6	3.6	7.2	24.0*
C=CCNC(=O)/C(C#N)=C/c1ccc(C)o1	-0.6	-0.2	0.1	21.9*
Cc1cc(/C=C(\C#N)c2nc3ccccc3[nH]2)c(C)n1C	-2.9	-1.7	-0.2	25.5*
CCN(C(=O)CSc1nnc(Cc2ccccc2F)n1N)C1CCS(=O)(=O)C1 (stereo not given)	1.2	-2.5	-6.9	27.2*
O=C(CC(=O)NC1CCCCC1)NN=Cc1ccc(Cl)cc1	nt	nt	nt	27.0*
CN(C)c1ccc(O)c2c1CC1CC3[C@@H](N(C)C)C(=O)C(C(N)=O)=C(O)[C@]3(O)C(=O)C1=C2O (stereo not given in full)	-8.5	15.8*	2.9	3.1
CCn1cc(C(=O)NCCCOC)c(=O)c2cc(S(=O)(=O)N3CCC(C)CC3)ccc21	-12.0	5.7	2.7	2.8
O=C1C(Cl)=C(NCCN2CCCCC2)C(=O)c2ccccc21	-8.4	-14.0	4.0	40.6*
CC(=O)N(C)C1=C(N2CCOCC2)C(=O)c2ccccc2C1=O	-11.3	-11.0	-6.9	22.0*
Cc1nc2ccccc2c(=O)n1/N=C/c1ccccc1O	-7.9	1.5	-5.6	nt
COc1ccc(/C(O)=C2/C(=O)C(=O)N(CCCN3CCOCC3)C2c2ccc(C(C)C)cc2)cc1 (stereo not given)	1.5	-0.6	3.4	20.1*
Cc1ccc(S(=O)(=O)N2CCOC2CNC(=O)C(=O)NCCc2c[nH]c3ccccc23)cc1 (stereo not given)	1.7	2.6	4.7	29.0*
COC1=C(N)C(=O)c2nc(-c3nc(C(=O)O)c(C)c(-c4ccc(OC)c(OC)c4O)c3N)ccc2C1=O	nt	nt	nt	81.7*
SMILES	PKA-R1A activ	Rin1-Abl PPI inh	PKA-R2B activ	UCH37 DUB inh
c1ccc2c(c1)nc(-c1ccncc1)n2CCNc1nc(CN2CCCCC2)cs1	-10.8	0.0	-2.6	-2.1
CCNC1=C(Cl)C(=O)c2ccccc2C1=O	-2.3	-15.9	7.5	-0.9
Cc1ccc(SCc2cc(=O)[nH]c(N3CCN(C)CC3)n2)cc1	-3.3	-2.1	1.9	27.5*
c1coc(CNc2nc3nonc3nc2NCc2ccco2)c1	-1.6	0.4	-2.0	4.0
COCc1ccc(C(=O)NCC2(N3CCCCC3)CCCCC2)cc1	-9.5	1.2	-4.8	2.1
CN(C)c1ccc(CNC(=O)C2(C)Cc3c(-c4ccccc4)ccnc3O2)cc1 (stereo not given)	nt	0.8	nt	nt
CN(C)CCOC(=O)C1(c2ccccc2)CCOCC1	-6.1	-1.2	1.8	20.3*!
C=CCn1c(C)cc(C2=NNC(=Nc3ccc(C)cc3)SC2)c1C	-1.0	-0.8	-3.5	29.5*
Cc1ccccc1S(=O)Cc1ccc(C(=O)NC2CC2)o1 (stereo not given)	-2.1	0.8	-1.9	5.9
O=S(=O)(c1ccc(-n2cnnn2)cc1)N1CCN(c2ccccc2F)CC1	-7.3	-1.4	-8.4	-0.5
Cc1ccc(C(=O)OCC(=O)NCCNC(=O)COC(=O)c2ccc(C)s2)s1	5.4	1.1	-3.2	3.5
O=C(NCCCO)/C(=C/c1ccc(-c2cccc([N+](=O)[O-])c2)o1)NC(=O)c1ccccc1	7.6	-2.5	-4.3	21.7*
O=S(=O)(c1ccc(Cl)c(NC(=S)NN=Cc2c(F)cccc2F)c1)N1CCOCC1	nt	nt	nt	2.4
Cc1c(C(=O)NCc2ccccc2)oc2c1C(=O)CCC2	8.3	-1.1	3.6	25.2*
COc1ccc(/C(O)=C2/C(=O)C(=O)N(CCCN(C)C)C2c2ccc(Cl)cc2)cc1OC (stereo not given)	-4.3	-5.7	-2.8	23.9*
COc1cccc(OC)c1C(=O)Nc1nc2ccc([N+](=O)[O-])cc2s1	4.2	-2.1	-5.2	21.2*
CN(Cc1ccccc1)S(=O)(=O)c1ccc(Cl)c(C(=O)N2CCC(C(N)=O)CC2)c1	8.4	0.4	1.3	0.7
O=C(O)c1ccccc1-c1ccc(C=c2sc3nc4cc(Br)cnc4n3c2=O)o1	nt	0.3	nt	42.9*
CCN1C(=O)CC(C(C)C)N(C2CCCC2)c2nc(Nc3ccc(C(=O)NC4CCN(C)CC4)cc3OC)ncc21 (stereo not given)	-3.0	-0.1	1.9	nt
CCOC(=O)N1CCN(c2cc(NCCC(=O)O)c3c4c(onc24)-c2ccccc2C3=O)CC1	-16.4	-12.2	-19.9	26.8*
COc1ccc(-c2noc(-c3ccc(Cl)cc3)n2)cc1	nt	nt	nt	3.4
O=c1cc2oc3cc(O)c(O)cc3c(-c3ccccc3O)c-2cc1O	-5.7	67.2*	-6.8	14.5
C=CCn1c(C)cc(C2=NNC(=NC(C)(C)C)SC2)c1C	-0.1	4.4	-2.9	nt
O=C(NN1C(=O)/C(=C/c2ccc(O)c([N+](=O)[O-])c2)SC1=S)c1ccccc1Cl	1.2	3.6	1.2	24.2*
CCS(=O)(=O)C1=NN2C(=N)/C(=C\c3ccc(OC(=O)c4ccco4)c(OC)c3)C(=O)N=C2S1	-7.7	1.0	-19.1	nt
SMILES	PKA-R1A activ	Rin1-Abl PPI inh	PKA-R2B activ	UCH37 DUB inh
CCN(C(=O)COC(=O)c1ccc([N+](=O)[O-])o1)C1CCCCC1	6.2	-0.2	1.2	20.8*
COc1ccc(C(=NOC(C)=O)c2nccc3cc(OC)c(OC)cc23)cc1OC	nt	nt	nt	6.7
O=C(NNC(=O)c1cccs1)c1ccc(Cl)c([N+](=O)[O-])c1	-4.5	1.9	4.0	21.0*
COc1ccc(N2C(=O)[C@@H]3[C@H](C2=O)[C@H]2c4ccccc4C=CN2[C@@H]3C(=O)Nc2ccccc2)cc1	3.0	-1.5	7.9	30.4*
O=C(NCCc1cccc(Cl)c1)C1CCC(=O)N(Cc2ccc(Cl)cc2)C1 (stereo not given)	2.5	-2.5	-5.9	5.9
CCC(C)NC(=O)CC(c1ccc(OC)cc1)n1cccc1 (stereo not given)	11.4	0.8	11.1	-5.0

Assay outcomes: PubChem BioAssay, several laboratories
